T cell modulator: T cell immune modulation candidate; AID 2052; actives 0.068% (n = 330,000); response (vesicle binding), % at 7 µM; 2C CD8+ T cell-vesicle binding, flow cytometry; hits give low values;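 active = response, share of CD8 T cells binding vesicles, and their 90th percentile fluorescence all below set limits, cut at about 80% in these data, passing the limit was not always enough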;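 note: values below 100% mean blocked vesicle binding to the CD8+ T cells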
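Incubation: binding step 1.5 h, 37 °C, antibody labelling 20 min, ice; system: murine 2C transgenic CD8+ T lymphocytes; technique: cytometric PE anti-B7-1 and Alexa647 anti-CD8 signals after 1% paraformaldehyde fixation; also added: QL9-charged Drosophila Ld/ICAM-1/B7-1 vesicles; control set: naked versus QL9-loaded vesicles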
CR mimetic SO: lowers age-related superoxide in aged yeast cells; AID 2690; superoxide response (% of plate mean), % at 10 µM; actives 0.18% (n = 330,000); S. cerevisiae aged cells, superoxide DHE fluorescence; hits give low values;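 active = superoxide response under a set limit, about three screen SD below normal, cut at about 65% in these data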;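 note: yeast aged for seven days with compound at 30 °C before DHE staining; 100% = average MFI of all compound-treated wells on the plate with controls excluded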
S1P3 antagonist: blocks the human S1P3 receptor; Q99500; CHO S1P3 NFAT-BLA reporter, FRET fluorescence, antagonist mode; inhibition, % at 4.98 µM; actives 0.27% (n = 170,000);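 active = inhibition above the plate cutoff, the mean inhibition of test wells on that plate plus 3 SD, cut at about 28% in these data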;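 note: cells challenged with S1P at its EC80 of 0.8 µM; blue over green emission ratio from cleaved BLA substrate after 4 h stimulation; 0% = S1P-stimulated wells and 100% = unstimulated DMSO-only wells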
Target sequence (Q99500 whole entry, looked up): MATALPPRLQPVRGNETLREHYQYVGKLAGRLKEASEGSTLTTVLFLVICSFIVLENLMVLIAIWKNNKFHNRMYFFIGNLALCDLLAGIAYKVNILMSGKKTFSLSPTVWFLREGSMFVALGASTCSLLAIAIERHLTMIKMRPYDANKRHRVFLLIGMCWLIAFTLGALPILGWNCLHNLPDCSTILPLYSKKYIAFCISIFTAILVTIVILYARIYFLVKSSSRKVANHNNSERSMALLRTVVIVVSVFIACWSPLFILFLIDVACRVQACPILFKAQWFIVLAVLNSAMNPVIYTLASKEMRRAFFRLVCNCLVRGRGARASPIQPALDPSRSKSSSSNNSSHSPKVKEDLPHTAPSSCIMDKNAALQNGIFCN
Numbers without * were called inactive. In the library only some 0.41% were active in any assay of this set; here they are far more common.

`CCc1nnc(NC(=O)C2CCCCC2)s1` gave T cell modulator 575, CR mimetic SO 82 and S1P3 antagonist 5.
For CCOC(=O)c1nnn(-c2nonc2N)c1CSc1ccccc1 the results were T cell modulator 343 and CR mimetic SO 99.
Screening CC(C)(C)c1ccc(C(=O)NCc2cccnc2)cc1 returned T cell modulator 617, CR mimetic SO 100 and S1P3 antagonist 75*.
`CC(=O)Nc1ccc(NC(=O)C(C)OC(=O)[C@@H]2CCCN2C(=O)c2cccs2)cc1` (stereo not given in full) gave T cell modulator 65* and CR mimetic SO 101.
Screening Cc1ccc2nc(-c3ccccn3)cc(C(=O)NCCc3ccc(F)cc3)c2c1 returned T cell modulator 251 and CR mimetic SO 107.
Cc1cc(C)cc(Nc2nc3ccccc3c(=O)[nH]2)c1 was read as T cell modulator 697, CR mimetic SO 95 and S1P3 antagonist 11.
`CCCC(c1nnnn1Cc1ccco1)N1CCN(c2ccccc2)CC1` (stereo not given) gave T cell modulator 224, CR mimetic SO 101 and S1P3 antagonist 3.
`O=C(NCCCN1CCOCC1)c1cc(Cl)ccc1OCc1ccccc1` gave T cell modulator 271.
`CC(OC(=O)CCc1ccccc1)C(=O)Nc1ncc(Cl)cc1Cl` (stereo not given) gave T cell modulator 262 and CR mimetic SO 96.
`NC(=O)C1CCN(c2nc(-c3cc4ccccc4o3)cs2)CC1` gave T cell modulator 78* and CR mimetic SO 108.
Screening Cc1sc2ncnc(N(C)C3CCCCC3)c2c1C returned T cell modulator 212 and CR mimetic SO 100.
`COC(=O)CCN(c1ccccc1)S(=O)(=O)c1cc(-c2cc(C)no2)ccc1OC` gave T cell modulator 436 and CR mimetic SO 118.
For CC(=O)c1sc(NC(=O)CCN2C(=O)c3ccccc3C2=O)nc1C the results were T cell modulator 232 and CR mimetic SO 90.
Screening Cc1ccccc1Cn1nc(C)c(NC(=O)c2noc3c2CC(C(C)(C)C)CC3)c1C (stereo not given) returned T cell modulator 406, CR mimetic SO 96 and S1P3 antagonist -3.
CCCCn1c(=O)[nH]c2nc3cc(N)ccc3nc2c1=O was read as T cell modulator 208, CR mimetic SO 95 and S1P3 antagonist 11.
CCCOc1ccc(N2C(=O)CC(N(C(=O)c3ccco3)c3ccc(OCCC)cc3)C2=O)cc1 (stereo not given) was read as T cell modulator 0.0* and CR mimetic SO 105.
COc1ccc(C(CNC(=O)CCC(=O)c2ccc(C)s2)N2CCOCC2)cc1 (stereo not given) was read as T cell modulator 360 and CR mimetic SO 94.
For CC(=O)c1ccc(OC(=O)Cc2cccc3ccccc23)cc1 the results were T cell modulator 214 and CR mimetic SO 106.
Cc1cc(C)n(C(=O)Cc2cn3ccsc3n2)n1 was read as T cell modulator 72*, CR mimetic SO 93 and S1P3 antagonist -2.
`CCc1ccccc1NNC(=O)c1snnc1C` gave T cell modulator 52*, CR mimetic SO 111 and S1P3 antagonist 5.
Screening CC(C)(CNC(=O)c1cc2c(s1)CCCC2)N1CCOCC1 returned T cell modulator 68* and CR mimetic SO 106.
Screening O=C1OCCN1C(=O)[C@H]1[C@H](c2ccc(F)cc2)C(c2ccc(F)cc2)=NN1c1ccc(Br)cc1 returned T cell modulator 568, CR mimetic SO 45* and S1P3 antagonist -21.
Screening CCC(=O)c1ccc(N2CCN(C(=O)c3ccccc3F)CC2)c(F)c1 returned T cell modulator 327, CR mimetic SO 92 and S1P3 antagonist 3.
For Cc1c2cccn2cc[n+]1C the results were T cell modulator 78*, CR mimetic SO 110 and S1P3 antagonist -6.
Screening Cc1ccc(OCC(=O)NC2CCCC(C)C2C)c([N+](=O)[O-])n1 (stereo not given) returned T cell modulator 508 and CR mimetic SO 88.
Screening COc1ccc(-c2[nH]ncc2N=Nc2ccccc2)cc1 returned T cell modulator 348, CR mimetic SO 92 and S1P3 antagonist -5.
`O=C(CSc1ncn[nH]1)CSc1ncn[nH]1` gave T cell modulator 11*, CR mimetic SO 83 and S1P3 antagonist -24.
CCCOc1ccc(Cn2c(=O)oc3ccc(C)cc32)cc1 was read as T cell modulator inactive and CR mimetic SO 97.
`Cc1ccc(NC(=O)c2cccc(NC(=O)/C=C/c3ccco3)c2)cc1C` gave T cell modulator 183, CR mimetic SO 123 and S1P3 antagonist -23.
Screening COc1ccc(NC(=O)CSc2nnc(CC(=O)Nc3ccc(F)cc3)n2C)cc1 returned T cell modulator 195 and CR mimetic SO 101.
`CCOc1ccc(C(=O)N2CCCC2)cc1` gave T cell modulator 130 and CR mimetic SO 105.
`COc1ccc(C)cc1N(C(=O)c1ccccc1)c1nc2ccccc2s1` gave T cell modulator 346, CR mimetic SO 98 and S1P3 antagonist 5.
Screening CN(C)c1ccc(NC(=O)CCN2CCN(c3ccccn3)CC2)cc1 returned T cell modulator 99 and CR mimetic SO 94.
Screening COc1ccc(Cn2nnnc2C(c2cccs2)N2CCCCCC2)cc1 (stereo not given) returned T cell modulator 52* and CR mimetic SO 85.
`CSc1ccccc1OCc1cc(C(=O)NCCCn2nc(C)cc2C)no1` gave T cell modulator 352 and CR mimetic SO 102.
CN(C)c1ccc(S(=O)(=O)NCC(=O)NCc2ccccc2)cc1[N+](=O)[O-] was read as T cell modulator 112 and CR mimetic SO 98.
N#Cc1ccc(-c2nc3cc(Cl)ccc3c(=O)n2O)cc1 was read as T cell modulator 422 and CR mimetic SO 91.
For O=Cc1cn(-c2ccccc2)nc1-c1cc2cc(O)ccc2oc1=O the results were T cell modulator 378 and CR mimetic SO 103.
`O=C(Nc1ccccc1Cl)Oc1ccc(Cl)cc1Cl` gave T cell modulator 27*, CR mimetic SO 82 and S1P3 antagonist -4.
CN(c1ccc(C(=O)Nc2ccccn2)cc1)S(=O)(=O)c1ccccc1 was read as T cell modulator 57*, CR mimetic SO 95 and S1P3 antagonist 8.
`CC(=O)c1cccc(NS(=O)(=O)c2ccc3c(c2)N(C(C)=O)CCO3)c1` gave T cell modulator 219 and CR mimetic SO 89.
For Cc1nnsc1C(=O)NNc1c(Cl)cccc1Cl the results were T cell modulator 521, CR mimetic SO 104 and S1P3 antagonist 7.
`CC(=O)c1ccc(NC(=O)CN2C(=O)NC(C)(C3CCCCC3)C2=O)cc1` (stereo not given) gave T cell modulator 495 and CR mimetic SO 102.
Screening CCC(C)(C)c1ccc(OCCCC[n+]2cccc(C)c2C)c(C(C)(C)CC)c1 returned T cell modulator 351, CR mimetic SO 65* and S1P3 antagonist -14.
